The test system of test [1] is Staphylococcus aureus. Nature of the test: Antibacterial activity against methicillin-resistant Staphylococcus aureus 78-13607A after 24 hrs by broth microdilution method. It is filed as functional. Summed up:
(§1)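 Broth microdilution following NCCLS M7-A6 (2003), with inoculum at the recommended densities. Isolates were placed into panel wells with an autoinoculator and grown in cation-adjusted Mueller-Hinton broth at 35°C in ambient air for overnight to 24 h. Panels were read by eye, and the MIC was taken as no visible growth.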
On the technique in general: Broth dilution looks for growth in wells or tubes with falling amounts of substance.

For test [2], the system named is Staphylococcus aureus. Nature of the test: Antibacterial activity against methicillin-resistant Staphylococcus aureus ATCC 33591 after 24 hrs by broth microdilution method. It counts as functional. Particulars: ATCC 33591, 24 h. The method, boiled down: as §1

This note sets out measurements from ChEMBL document CHEMBL1157314, “Antibacterial, partially acetylated oligorhamnosides from Cleistopholis patens” (2006).

≈ marks a conversion by molar mass, not a printed value.

The term MIC denotes the lowest concentration found to suppress growth. Low readings indicate a more susceptible organism, high ones a less susceptible organism. `O=C(O)c1cn(C2CC2)c2cc(N3CCNCC3)c(F)cc2c1=O` [CIPROFLOXACIN]: the MIC in the test on Staphylococcus aureus [1] is greater than 4 µg/mL; in the test on Staphylococcus aureus [2] it was 0.5 µg/mL (≈ 1.51 µM). For `CC[C@H]1OC(=O)[C@H](C)[C@@H](O[C@H]2C[C@@](C)(OC)[C@@H](O)[C@H](C)O2)[C@H](C)[C@@H](O[C@@H]2O[C@H](C)C[C@H](N(C)C)[C@H]2O)[C@](C)(O)C[C@@H](C)C(=O)[C@H](C)[C@@H](O)[C@]1(C)O` [ERYTHROMYCIN], in that order: 0.25 µg/mL (≈ 0.341 µM) and greater than 8 µg/mL. Consider `CCCCCCCCCCCCO[C@@H]1O[C@@H](C)[C@H](O[C@@H]2O[C@@H](C)[C@H](OC(C)=O)[C@@H](O[C@@H]3O[C@@H](C)[C@H](OC(C)=O)[C@@H](O[C@@H]4O[C@@H](C)[C@H](O)[C@@H](OC(C)=O)[C@H]4O)[C@H]3OC(C)=O)[C@H]2O)[C@@H](O)[C@H]1O`, for which the minimum inhibitory concentration (MIC) was determined as 16 µg/mL (≈ 17 µM) against Staphylococcus aureus [1] and 8 µg/mL (≈ 8.52 µM) against Staphylococcus aureus [2].

Regarding `Cc1onc(-c2ccccc2)c1C(=O)N[C@@H]1C(=O)N2[C@@H]1SC(C)(C)[C@@H]2C(=O)O` [OXACILLIN], the MIC is 8 µg/mL (≈ 19.9 µM) against Staphylococcus aureus [1] and greater than 8 µg/mL against Staphylococcus aureus [2].

As to `O=C(N[C@H](CO)[C@H](O)c1ccc([N+](=O)[O-])cc1)C(Cl)Cl` [CHLORAMPHENICOL], the MIC in the test with Staphylococcus aureus [2] was greater than 16 µg/mL. As for `CCC[C@@H]1C[C@@H](C(=O)N[C@@H]([C@H]2O[C@H](SC)[C@H](O)[C@@H](O)[C@H]2O)[C@H](C)Cl)N(C)C1` [CLINDAMYCIN], the MIC against Staphylococcus aureus [1] was 0.12 µg/mL (≈ 0.282 µM); in the test on Staphylococcus aureus [2] it was greater than 8 µg/mL.
